Active and inactive are the calls of the source. The calls are words filed in the database; no cut-off is given here.
Experiments:
[1] = test system: PWR-1E; assay: Induction of cell death in human PWR-1E cells assessed as reduction in nucleus area at 1 to 10 uM incubated for 72 hrs by Hoechst 33342 staining based high-content fluorescence microscopy; type: toxicity; settings: dose 1-10 µM
[2] = test system: DU-145; assay: Inhibition of cell invasion in human DU-145 cells incubated for 48 hrs by crystal violet staining based microscopic analysis; type: functional
[3] = test system: PC-3; assay: Anti-invasive activity against human PC-3 cells assessed as reduction in MMP-9 protein secretion incubated for 48 hrs by ELISA analysis; type: functional, cell-based
[4] = test system: DU-145; assay: Induction of apoptosis in human DU-145 cells assessed as early apoptotic cells at 1 to 10 uM incubated for 72 hrs by YO-PRO and propidium iodide staining based high content imaging fluorescence microscopic analysis; type: functional, cell-based; settings: dose 1-10 µM
In short: (§1)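 DU145 or PC-3 cells seeded at 2 × 10^3 per well and given CBD at 1, 5 or 10 μM with serum for 72 h; staurosporine as positive control. Stained 30 min with Hoechst 33342 (1:5000), YO-PRO-1 (1:1000) and PI (1:1000). High-content imaging with a 63× water objective. Hoechst gave confluency, nucleus area and circularity; YO-PRO/PI gave healthy, early and late apoptotic fractions.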

[5] = test system: PC-3; assay: Antiproliferative activity against human PC-3 cells assessed as reduction in cell viability incubated for 72 hrs in presence of SR144528 by MTT assay; type: functional, cell-based
In short: (§2)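 DU145 or PC-3 cells pretreated 1 h with SR141716 (CB1 antagonist), SR144528 (CB2 antagonist), capsazepine (TRPV1 antagonist) or LPI (GPR55 agonist), then given CBD for 72 h. MTT read-out as % of vehicle. Compared with CBD alone by t-test; at least three independent experiments.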

[6] = test system: PC-3; assay: Antiproliferative activity against human PC-3 cells assessed as reduction in cell viability incubated for 72 hrs in presence of LPI by MTT assay; type: functional, cell-based; in short: as §2
[7] = test system: DU-145; assay: Induction of cell cycle arrest in human DU-145 cells assessed as arrest in G1/S phase by measuring reduction in CDK4 protein expression at IC50 concentration incubated for 48 hrs by Western blotting analysis; type: functional, cell-based
In short: (§3)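 DU145 or PC-3 cells seeded at 5 × 10^4 per well and given CBD for 48 h. Lysed in ice-cold RIPA with protease/phosphatase inhibitor; 40 μg protein per lane, SDS-PAGE, PVDF transfer, milk block. Primary antibodies overnight at 4 °C, then HRP secondary 1 h at room temperature, chemiluminescence. Densitometry normalised to loading control, then to vehicle; at least three experiments.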

[8] = test system: DU-145; assay: Induction of apoptosis in human DU-145 cells assessed as reduction in fraction of healthy cells at 1 to 10 uM incubated for 72 hrs by YO-PRO and propidium iodide staining based high content imaging fluorescence microscopic analysis; type: functional, cell-based; settings: dose 1-10 µM; in short: as §1
[9] = test system: DU-145; assay: Antiproliferative activity against human DU-145 cells assessed as reduction in cell viability incubated for 72 hrs in presence of SR144528 by MTT assay; type: functional, cell-based; in short: as §2
[10] = test system: DU-145; assay: Induction of apoptosis in human DU-145 cells assessed as late apoptotic cells at 1 to 10 uM incubated for 72 hrs by YO-PRO and propidium iodide staining based high content imaging fluorescence microscopic analysis; type: functional, cell-based; settings: dose 1-10 µM; in short: as §1
[11] = test system: DU-145; assay: Antiproliferative activity against human DU-145 cells assessed as reduction in cell count at IC50 concentration incubated for 48 hrs by flow cytometry analysis; type: functional, cell-based
In short: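 Six-well seeding at 4 × 10^4 (DU145) or 3 × 10^4 (PC-3) cells per well; CBD for 48 h. Supernatant and trypsinised adherent cells pooled and resuspended in ice-cold PBS. Cells counted by flow cytometry with forward/side scatter gating; at least three independent experiments.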

[12] = test system: DU-145; assay: Induction of apoptosis in human DU-145 cells at IC50 concentration incubated for 48 hrs by YO-PRO and PI staining based flow cytometry analysis; type: functional, cell-based
In short: (§4)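 After 48 h CBD, DU145 (4 × 10^4 per well) or PC-3 (3 × 10^4 per well) supernatant and trypsinised cells pooled. Stained in ice-cold PBS with YO-PRO (1:1000) and propidium iodide (1:1000). Flow cytometry gated live, early apoptotic and late apoptotic cells and DNA fragmentation.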

[13] = test system: PC-3; assay: Induction of cell cycle arrest in human PC-3 cells assessed as arrest in G2/M phase by measuring reduction in CDK1 protein expression at IC50 concentration incubated for 48 hrs by Western blotting analysis; type: functional, cell-based; in short: as §3
[14] = test system: PC-3; assay: Induction of apoptosis in human PC-3 cells assessed as reduction in fraction of healthy cells at 1 to 10 uM incubated for 72 hrs by YO-PRO and propidium iodide staining based high content imaging fluorescence microscopic analysis; type: functional, cell-based; settings: dose 1-10 µM; in short: as §1
[15] = test system: PWR-1E; assay: Induction of apoptosis in human PWR-1E cells assessed as reduction in fraction of healthy cells at 1 to 10 uM incubated for 72 hrs by YO-PRO and propidium iodide staining based high content imaging fluorescence microscopic analysis; type: toxicity, cell-based; settings: dose 1-10 µM
In short: (§5)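 PWR-1E cells seeded at 2 × 10^3 per well and given CBD at 1, 2 or 10 μM without serum for 72 h. Stained with Hoechst 33342, YO-PRO-1 and PI, then imaged by high-content microscopy. Scored for confluency and for healthy, early and late apoptotic fractions; at least three independent experiments.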

[16] = test system: PC-3; assay: Induction of apoptosis in human PC-3 cells at IC50 concentration incubated for 48 hrs by YO-PRO and PI staining based flow cytometry analysis; type: functional, cell-based; in short: as §4
[17] = test system: PWR-1E; assay: Cytotoxicity against human PWR-1E cells assessed as reduction in cell confluency at 1 to 10 uM incubated for 72 hrs by Hoechst 33342 staining based high-content fluorescence microscopy; type: toxicity; settings: dose 1-10 µM; in short: as §5
[18] = biological target: Serine/threonine-protein kinase AKT (Homo sapiens) (UniProt P31751+Q9Y243+P31749); assay: Inhibition of AKT phosphorylation in human DU-145 cells at IC50 concentration incubated for 48 hrs by Western blot analysis relative to control; type: cell-based
In short: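 Cells seeded at 5 × 10^4 per well and treated 48 h with an IC50 dose of CBD in DU145 or PC-3. Lysed in ice-cold RIPA with protease/phosphatase inhibitor. 40 μg protein per lane on SDS-PAGE, then PVDF. Probed overnight at 4 °C for phospho-AKT and total AKT, HRP detection. Densitometry normalised to loading control, then to vehicle. Mean ± SD, ≥3 experiments, t-test.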

[19] = test system: DU-145; assay: Induction of cell death in human DU-145 cells assessed as reduction in cell nucleus area at 1 to 10 uM measured after 72 hrs by Hoechst 33342 staining based high content imaging fluorescence microscopic analysis; type: functional; settings: dose 1-10 µM; in short: as §1
[20] = test system: PC-3; assay: Induction of cell cycle arrest in human PC-3 cells assessed as arrest in G2/M phase by measuring reduction in CDK7 protein expression at IC50 concentration incubated for 48 hrs by Western blotting analysis; type: functional, cell-based; in short: as §3
[21] = test system: PC-3; assay: Induction of cell death in human PC-3 cells assessed as reduction in cell nucleus circularity at 1 to 10 uM measured after 72 hrs by Hoechst 33342 staining based high content imaging fluorescence microscopic analysis; type: functional; settings: dose 1-10 µM; in short: as §1
[22] = test system: LNCaP; assay: Antiproliferative activity against human LNCaP cells assessed as reduction in cell viability incubated for 72 hrs in serum deprivation condition by MTT assay; type: functional, cell-based
In short: (§6)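 Cells seeded at 1 × 10^3 (DU145, PC-3), 6 × 10^3 (LNCaP), 2 × 10^3 (PWR-1E) or 4.5 × 10^3 (RWPE-1) per well and left to adhere 24 h. CBD (0–100 μM) then given for 72 h in serum-free medium. MTT added for 3 h at 37 °C, formazan dissolved in DMSO, absorbance read at 570 nm. Viability is % of vehicle; IC50 by nonlinear regression; at least three independent experiments.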

[23] = test system: LNCaP; assay: Antiproliferative activity against human LNCap cells assessed as reduction in cell viability incubated for 72 hrs in presence of 10% FBS by MTT assay; type: functional, cell-based
In short: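 Cells left to adhere 24 h, then exposed to CBD (0–100 μM) for 72 h in medium with 10% FBS. MTT incubation 3 h at 37 °C, DMSO solubilisation, A570. Viability relative to vehicle; IC50 from nonlinear regression; at least three independent experiments.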

[24] = Cytotoxicity against human PWR-1E cells assessed as cell viability incubated for 72 hrs in serum deprivation condition by MTT assay; type: toxicity, cell-based; in short: as §6
[25] = test system: PC-3; assay: Antiproliferative activity against human PC-3 cells assessed as reduction in cell viability incubated for 72 hrs in presence of SR141716 by MTT assay; type: functional, cell-based; in short: as §2
[26] = test system: DU-145; assay: Antiproliferative activity against human DU-145 cells assessed as reduction in cell viability incubated for 72 hrs in presence of LPI by MTT assay; type: functional, cell-based; in short: as §2
[27] = test system: PC-3; assay: Antiproliferative activity against human PC-3 cells assessed as reduction in cell viability incubated for 72 hrs in presence of capsazepine by MTT assay; type: functional, cell-based; in short: as §2

Sequence of Serine/threonine-protein kinase AKT (Homo sapiens) (P31749 whole entry, looked up): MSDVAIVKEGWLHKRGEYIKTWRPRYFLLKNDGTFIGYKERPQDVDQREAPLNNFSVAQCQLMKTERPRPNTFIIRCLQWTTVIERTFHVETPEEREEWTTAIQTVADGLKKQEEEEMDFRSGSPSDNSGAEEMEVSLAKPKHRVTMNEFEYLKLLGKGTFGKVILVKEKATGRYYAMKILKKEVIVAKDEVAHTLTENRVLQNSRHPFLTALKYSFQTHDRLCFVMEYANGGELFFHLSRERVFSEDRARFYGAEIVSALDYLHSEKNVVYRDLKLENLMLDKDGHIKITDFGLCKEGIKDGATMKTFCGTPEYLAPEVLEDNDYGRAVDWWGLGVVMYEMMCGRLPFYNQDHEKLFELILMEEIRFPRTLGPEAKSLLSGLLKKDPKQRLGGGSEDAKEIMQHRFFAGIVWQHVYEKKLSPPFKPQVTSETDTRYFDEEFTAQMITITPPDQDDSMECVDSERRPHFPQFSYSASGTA
Sequence of Serine/threonine-protein kinase AKT (Homo sapiens) (P31751 whole entry, looked up): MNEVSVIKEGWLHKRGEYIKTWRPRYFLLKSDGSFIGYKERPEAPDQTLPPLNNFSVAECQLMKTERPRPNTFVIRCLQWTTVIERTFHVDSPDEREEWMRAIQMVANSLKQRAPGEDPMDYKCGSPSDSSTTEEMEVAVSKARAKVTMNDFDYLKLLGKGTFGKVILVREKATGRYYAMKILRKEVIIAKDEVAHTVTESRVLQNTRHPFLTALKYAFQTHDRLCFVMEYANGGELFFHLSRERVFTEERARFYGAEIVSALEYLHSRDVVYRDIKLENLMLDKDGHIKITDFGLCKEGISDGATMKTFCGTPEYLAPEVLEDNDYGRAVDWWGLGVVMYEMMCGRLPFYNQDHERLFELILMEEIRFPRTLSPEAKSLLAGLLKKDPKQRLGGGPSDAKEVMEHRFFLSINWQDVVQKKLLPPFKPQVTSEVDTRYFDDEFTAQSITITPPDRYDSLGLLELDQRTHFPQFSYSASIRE
Sequence of Serine/threonine-protein kinase AKT (Homo sapiens) (Q9Y243 whole entry, looked up): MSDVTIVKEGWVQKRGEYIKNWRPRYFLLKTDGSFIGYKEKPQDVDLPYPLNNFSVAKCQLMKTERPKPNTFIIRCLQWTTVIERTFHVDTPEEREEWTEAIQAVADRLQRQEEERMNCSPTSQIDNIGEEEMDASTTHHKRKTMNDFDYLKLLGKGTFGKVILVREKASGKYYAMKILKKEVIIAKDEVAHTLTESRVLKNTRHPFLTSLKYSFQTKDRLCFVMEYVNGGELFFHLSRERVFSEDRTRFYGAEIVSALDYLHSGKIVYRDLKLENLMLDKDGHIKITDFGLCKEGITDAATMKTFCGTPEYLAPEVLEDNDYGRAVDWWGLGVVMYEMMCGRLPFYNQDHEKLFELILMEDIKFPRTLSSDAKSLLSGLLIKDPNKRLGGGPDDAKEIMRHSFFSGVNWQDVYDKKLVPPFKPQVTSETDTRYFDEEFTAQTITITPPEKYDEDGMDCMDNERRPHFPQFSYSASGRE

Structure (SMILES): C=C(C)[C@@H]1CCC(C)=C[C@H]1c1c(O)cc(CCCCC)cc1O [CANNABIDIOL]
- Activity [1]: Toxic
- inhibition [2]: Active
- Activity [3]: inactive
- Activity [4]: inactive
- Activity [5]: Active
- Activity [6]: Active
- Activity [7]: Active
- Activity [8]: inactive
- Activity [9]: Active
- Activity [10]: inactive
- Activity [11]: Active
- Activity [12]: inactive
- Activity [13]: Active
- Activity [14]: inactive
- Activity [15]: Toxic
- Activity [16]: inactive
- Activity [17]: Toxic
- inhibition [18]: 40%
- Activity [19]: inactive
- Activity [20]: inactive
- Activity [21]: inactive
- IC50 [22]: 2.6 µM
- IC50 [23]: 18 µM
- IC50 at 72 h [24]: 0.9 µM
- Activity [25]: Active
- Activity [26]: Active
- Activity [27]: Active

Reference: ChEMBL document CHEMBL5370586 (J Nat Prod, 2023)
